Bioassay records: PubChem, several laboratories
M18AAP inhibitor: blocks P. falciparum M18 aspartyl aminopeptidase; recombinant PfM18AAP, H-Glu-NHMec fluorogenic cleavage; inhibition, % at 7.35 µM; hit rate 1.2% among 290,000;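 active = inhibition above the campaign mean inhibition over all tested compounds plus 3 SD, cut at about 28% in these data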;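 note: 0% = plate median of test compound wells and 100% = 2 mM ZnCl2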
ZTA counter: ZTA (EBV) inhibition in EBNA-1 counter-screen | P03206 | ZTA-DNA binding, fluorescence polarization | inhibition, % at 11 µM | hit rate 0.15% among 320,000; in the data active = inhibition above about 33%
Target sequence (P03206 whole entry, looked up): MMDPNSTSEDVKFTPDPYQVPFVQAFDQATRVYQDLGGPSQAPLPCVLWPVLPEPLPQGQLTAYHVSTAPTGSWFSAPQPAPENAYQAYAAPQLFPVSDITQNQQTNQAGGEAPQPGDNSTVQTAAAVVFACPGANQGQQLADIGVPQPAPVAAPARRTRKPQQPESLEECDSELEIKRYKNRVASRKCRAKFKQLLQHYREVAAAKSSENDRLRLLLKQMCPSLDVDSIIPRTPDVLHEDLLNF
EBNA-1 inh: blocks EBNA-1 binding to DNA; AID 1950; inhibition, % at 14.8 µM; hit rate 0.34% among 300,000; EBNA-1 DNA binding, fluorescence polarization; in the data active = inhibition above about 28%
HCV core dimer: HCV core protein dimerization inhibition | TR-FRET GST/Flag-core106 dimerization, 1536-well | inhibition, % at 5 µM | hit rate 0.33% among 300,000;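 active = inhibition above the mean of all tested compounds plus 3 SD, set per screening campaign, cut at about 45% in these data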
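Test system: GST/Flag-tagged HCV core106 proteins; Medium: KF-containing HEPES buffer, pH 7.45, DTT, CHAPS, BSA; Times: compound-protein-antibody incubation 4 h at 22.5 °C; Detection: TR-FRET 671 and 617 nm emission; Benchmarks: wells lacking GST-core106 and wells with excess unlabelled core106.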
ALR H2O2 inh: blocks human ALR sulfhydryl oxidase activity. hit rate 3.8% among 290,000. AID 485317. inhibition, % (concentration not given with the values). purified ALR, DTT oxidation, H2O2 HRP-luminol luminescence;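 active = mean replicate inhibition above about 79%, with every replicate also reaching it, limit read from the data; inconclusive = only one of the two criteria met; inactive = mean below limit and not every replicate reaching it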
Target sequence (P55789 whole entry, looked up): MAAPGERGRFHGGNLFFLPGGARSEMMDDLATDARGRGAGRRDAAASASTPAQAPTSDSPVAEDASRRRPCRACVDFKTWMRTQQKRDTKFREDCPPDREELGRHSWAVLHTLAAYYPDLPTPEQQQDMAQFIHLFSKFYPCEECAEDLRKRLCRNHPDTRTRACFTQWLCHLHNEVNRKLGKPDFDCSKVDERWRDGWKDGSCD
HCV NS3 hel inh: blocks Hepatitis C virus NS3 helicase unwinding; inhibition, % at 10.9 µM; hit rate 0.56% among 290,000; NS3 helicase DNA unwinding, Cy5 molecular beacon fluorescence;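 active = inhibition above the mean of all tested compounds plus 3 SD, set per campaign, cut at about 35% in these data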;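 note: 0% = DMSO wells and 100% = thioflavine S control wells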
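Control set: DMSO versus 110 µM thioflavine S; Material: NS3 helicase fragment of HCV; Measured by: Cy5 fluorescence at 0 and 60 min, beacon hairpin quenching; Read-out basis: percent inhibition from t60/t0 fluorescence ratio; Times: reaction time 60 min, 25 °C; Repeats: single replicate; Compound dosing: single dose, 10.9 µM nominal final, DMSO 0.8% final.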
Active calls of the source: *; ? = inconclusive; / = not tested or not shown. In the library only some 5.2% were active in any assay of this set; here they are far more common.

SMILES | M18AAP inhibitor | ZTA counter | EBNA-1 inh | HCV core dimer | ALR H2O2 inh | HCV NS3 hel inh
C/C(=N\NC(=O)c1ccc(NS(=O)(=O)c2cccs2)cc1)c1ccc(O)cc1O | -6 | -10 | -1 | 2 | 99* | 7
COc1ccc(CNC(=O)CCS(=O)(=O)c2ccc(Br)cc2)cc1 | -7 | -19 | -4 | -9 | -8 | -3
COc1ccc(Cl)cc1-c1n[nH]c(=S)n1C1CCCCC1 | -5 | 6 | 1 | 9 | 49 | 2
CC(C)CCNC(=O)NC(=O)COC(=O)CNC(=O)C1CCCCC1 | 3 | 1 | 3 | -14 | -1 | 0
O=C(CSc1ncc(-c2ccccc2)[nH]1)Nc1cccc(O)c1 | -3 | 11 | 9 | 0 | 99* | -7
CCn1c(SCC(=O)Nc2cc(C)on2)nnc1-c1cccc(C)c1 | -1 | 19 | 3 | 3 | 0 | 0
C=CCn1c(SCC(=O)c2cccs2)nnc1-c1cccc(OC)c1 | 4 | 21 | 9 | 9 | 93* | -2
Nc1ccc2nc(-c3cccc(-c4nc5ccc(N)cc5[nH]4)c3)[nH]c2c1 | 14 | -22 | -10 | -31 | 99* | -53
COc1ccc(/C=N/NC(=O)c2ccn[nH]2)cc1COc1ccc(Cl)cc1 | 3 | 1 | 6 | 0 | 0 | -14
Cc1[nH]c2ccccc2c1CCNS(=O)(=O)c1ccc(S(N)(=O)=O)cc1 | 1 | 0 | 5 | 3 | 90* | -10
COc1ccc(/C=N/NC(=O)c2cc[n+]([O-])cc2)cc1OC | 0 | -7 | -14 | 3 | 2 | 6
COc1cc(C(=S)N(C)C)ccc1O | 9 | -8 | 0 | -1 | 92* | -6
N#Cc1ccc(/C=C/C(=O)c2ccco2)cc1 | 7 | 16 | 11 | 3 | 5 | 0
O=C(NCc1ccco1)N1c2ccccc2Sc2ccccc21 | 4 | -11 | -2 | 1 | 12 | 1
CC(=O)Nc1ccc(SCC(=O)c2cc(C)n(-c3ccccc3)c2C)cc1 | 6 | 1 | -9 | 6 | 99* | -3
COc1cc(C(=S)N2CCOCC2)cc(OC)c1OC(=O)c1ccc(F)cc1 | 29* | -11 | 3 | -7 | -34 | -5
COCCCNC(=O)C(=O)Nc1cc2c3c(c1)CCN3C(=O)CC2 | -12 | -1 | -18 | -6 | 2 | 4
COc1ccc(N2CC(C(=O)N(CC(C)C)c3c(N)n(Cc4ccccc4)c(=O)[nH]c3=O)CC2=O)c(OC)c1 (stereo not drawn) | / | -6 | -3 | -2 | -9 | /
COc1ccc(C(=O)NCc2nnc(SCC(=O)Nc3cc(C)on3)o2)cc1OC | 30* | 5 | 4 | -5 | 34 | 0
COc1cc(C(=O)Nc2ccc(N(C)C)cc2)c([N+](=O)[O-])cc1OC | -4 | 10 | 1 | -7 | 89* | 2
CN(C(=O)CSc1nc(O)cc(=O)n1C1CCCC1)c1ccccc1 | -24 | 10 | 9 | 4 | 98* | 33
CC12CCC(=O)N1C(C(=O)Nc1nc(-c3cc(F)ccc3F)cs1)CS2 (stereo not drawn) | / | 9 | 8 | 1 | -1 | /
COc1ccc(CCNC(=O)CS(=O)(=O)Cc2nc(-c3ccccc3Cl)oc2C)cc1OC | -13 | 15 | 4 | -1 | 66 | -17
S=C(NCc1ccco1)N/N=C/c1cccnc1 | -9 | -11 | -4 | -3 | / | 10
CCCC(=O)Nc1ccc(NC(=O)CCc2ccccc2)cn1 | -2 | 12 | 3 | 0 | -7 | -19
SMILES | M18AAP inhibitor | ZTA counter | EBNA-1 inh | HCV core dimer | ALR H2O2 inh | HCV NS3 hel inh
CCN(CC)C(=O)c1sc2[nH]c(=S)n(-c3ccccc3)c(=O)c2c1C | -57 | -9 | -7 | -3 | 0 | 20
O=C(CNS(=O)(=O)c1ccccc1)Nc1ccc(F)cc1F | -1 | 12 | 1 | 5 | 1 | -5
COc1ccc(CCN(C)Cc2ccc(OCc3ccccc3)c(OC)c2)cc1OC | -1 | 4 | 12 | -4 | 99* | -27
COc1ccc(Cl)cc1N1C(=O)/C(=C\c2sccc2C)N=C1SCC(=O)NC1CC1 | 7 | -5 | 4 | 0 | 81* | -7
CCc1c(O)nc(SCC(=O)N2CCc3cc(OC)c(OC)cc3[C@@H]2C)[nH]c1=O | 2 | 7 | 0 | 1 | 99* | 5
CC(=O)c1ccc(Nc2c([N+](=O)[O-])ccc3nonc23)cc1 | 1 | -7 | -3 | -4 | -32 | 6
Cc1nnc(SCC2=C(C(=O)O)N3C(=O)C(NC(=O)Cc4ccccc4)C3SC2)s1 (stereo not drawn) | / | 2 | / | / | -2 | /
COc1ccccc1N(C(=O)CNC(=O)c1ccco1)C(C(=O)NCC1CCCO1)c1ccccc1 (stereo not drawn) | -6 | -11 | 2 | 2 | -7 | 7
CCOC(=O)Nc1ccc(NS(=O)(=O)c2ccc(C)cc2)cc1 | -15 | -4 | -1 | -5 | / | -6
C=CCn1c(SCC(=O)c2cccs2)nc2sc(C)cc2c1=O | 4 | -14 | 7 | 10 | -15 | 0
Cc1ccc(CCNC(=O)CS(=O)Cc2nc(-c3ccccc3F)oc2C)cc1 (stereo not drawn) | 1 | 9 | -10 | -4 | 99* | 0
S=c1[nH]ncn2c1cc1oc3ccccc3c12 | 9 | 13 | 17 | 64* | 24 | -2
NS(=O)(=O)c1ccc(NNC(=O)c2ccccc2)cc1 | 21 | 10 | -8 | -1 | -8 | -12
CC(=O)Nc1ccc(S(=O)(=O)N2CCC(C(=O)N[C@@H](C)C(=O)NC3CCCC3)CC2)cc1 | 1 | 2 | -15 | -3 | 8 | -2
O=C(CSc1nc2sc3c(c2c(=O)n1-c1ccccc1)CCCC3)NCc1ccco1 | 4 | -6 | 5 | 12 | / | 0
CCN(CC)S(=O)(=O)c1ccc(N2CCCC2)c(NC(=O)Cc2c(F)cccc2Cl)c1 | 3 | 18 | 1 | 3 | -2 | -4
CCn1c(SCc2ccc(C(=O)Nc3nccs3)cc2)nnc1-c1ccc(NC(C)=O)cc1 | 3 | -11 | 0 | 1 | 99* | -9
CCc1c(O)nc(SCC(=O)Nc2ccc(Br)cc2)n(-c2ccc(C)cc2)c1=O | -7 | 2 | 0 | 3 | 96* | -22
CN(C)c1ccc(C2N(c3ccc(Cl)cc3)C(=O)C3CCCN32)cc1 (stereo not drawn) | 6 | 1 | 6 | -1 | 64 | -7
CCN(CCNC(=O)c1cc(C)nn1-c1ccccc1)c1ccccc1 | 5 | 5 | 6 | 20 | 99* | 5
CC(/C=N/NC(=O)CSc1ccccn1)=C\c1ccc(C(C)C)cc1 | -4 | 3 | 6 | 9 | -1 | 2
COc1cc(NC(=O)CN2C(=O)C(c3ccccc3)=NC23CCCCCC3)cc(OC)c1 | -5 | -8 | -3 | 2 | 55 | 4
CCC(C)NC(=O)c1ccc(NC(=O)CC2SC(N3CCCC3)=NC2=O)cc1 (stereo not drawn) | / | 6 | / | / | 5 | /
COc1cccc(=O)c2c(C)n(-c3cc(C)cc(C)c3)c(C)c12 | 2 | 4 | 0 | 19 | -1 | 33
CCCC1=C([O-])C2N=CC=CC2=[N+](c2ccccn2)C1=O (stereo not drawn) | -3 | -9 | 5 | -5 | 0 | 9
